Experimental data taken from paper PMC3286593 (Cancer Chemotherapy and Pharmacology, 2011).

Tests used:
[1] = system: patients with advanced solid malignancies; experiment: Phase I 3 + 3 dose escalation: MTD and dose-limiting toxicities; format: in vivo, human; conditions: for Pemetrexed dose at MTD: q3w; for MTD of sunitinib: with pemetrexed 500 mg/m^2 q3w
In short: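 Open-label multicentre 3 + 3 escalation. […] A DLT was a grade 3/4 drug-related toxicity in cycle 1 (NCI CTCAE v3.0). MTD was the highest dose with 0/3 or ≤1/6 DLTs.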

[2] = system: patients with advanced solid malignancies; experiment: Dose delays, dose reductions and relative dose intensity; format: in vivo, human; conditions: for Cycles with dose reductions: Schedule 2/1
In short: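 Grade 3/4 toxicity attributed to either drug allowed intra-patient dose reduction at the investigator's discretion, up to 2 reductions per drug. […] Relative dose intensity was actual/intended dose intensity. Results were summarised descriptively per cycle and per patient.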

[3] = system: NSCLC NCI-H460 xenograft models; conditions: cited from earlier work
[4] = system: patients with advanced solid malignancies; experiment: Safety: adverse events; format: in vivo, human
[5] = system: VEGFR and PDGFR phosphorylation; conditions: cited from earlier work
NSCLC = conditions: single-agent sunitinib on Schedule 4/2; cited from earlier work
[6] = NSCLC expansion cohort (n = 15)

## Nc1nc2[nH]cc(CCc3ccc(C(=O)N[C@@H](CCC(=O)O)C(=O)O)cc3)c2c(=O)[nH]1 [pemetrexed]
[1]; with sunitinib 37.5 mg/day CDD schedule
  Pemetrexed dose at MTD: 500 mg/m^2
[1]; with sunitinib 50 mg/day Schedule 2/1
  Pemetrexed dose at MTD: 500 mg/m^2
[2]; CDD schedule MTD
  Patients with a pemetrexed dose delay: 12 patients
  Patients with a pemetrexed dose reduction to 400 mg/m^2: 6 patients
[2]; NSCLC expansion cohort
  Cycles with pemetrexed dose reduction: 6 cycles
  Patients with at least one pemetrexed dose reduction to 400 mg/m^2: 3 patients
[2]
  Cycles with dose reductions: 3 cycles
[2]; original CDD schedule MTD
  Cycles with pemetrexed dose reduction: 13 cycles
[3]
  Effect on antitumor activity of sunitinib: enhanced its antitumor activity

## CCN(CC)CCNC(=O)c1c(C)[nH]c(/C=C2\C(=O)Nc3ccc(F)cc32)c1C [sunitinib]
[4]; CDD schedule at the MTD, one event of each in separate patients
  Serious AEs considered related to sunitinib treatment: febrile neutropenia (DLT), pancreatitis, pain, gastroenteritis, and muscular weakness
[4]; Schedule 2/1, all n = 1
  Serious AEs considered related to sunitinib treatment: febrile neutropenia (DLT), tumor perforation, and pyrexia
[5]
  Target plasma concentrations required to inhibit VEGFR and PDGFR phosphorylation: 50 to 100 ng/mL
[1]; CDD schedule
  MTD of sunitinib: 37.5 mg/day
[1]; Schedule 2/1
  MTD of sunitinib: 50 mg/day
[2]; CDD schedule MTD
  Patients with a sunitinib dose reduction to 25 mg: 12 patients
  Patients with at least one sunitinib dose delay: 12 patients
[2]; CDD schedule MTD, abdominal pain, seizure, thrombocytopenia
  Patients who discontinued sunitinib due to AEs: Three
[2]; [6]
  Cycles with sunitinib dose reductions: 22 cycles
  Patients with at least one sunitinib dose reduction to 25 mg: 7 patients
[2]
  Cycles with dose reductions: 6 cycles
[2]; original CDD schedule MTD cohort (n = 7)
  Cycles with sunitinib dose reductions: 23 cycles
[3]
  Tumor growth: decreased tumor growth
NSCLC
  ORR: 11.1%
